Bioassay records as filed in PubChem.
An excerpt weighted towards active compounds, which were near 0.55% of everything screened.
OXTR agonist = human OXTR agonists, primary screen, fluorescence, CHO-OTR cells, Fluo-8 calcium | activation, % at 3 µM | Fluo-8 calcium fluorescence; normalized: DMSO 0%, oxytocin 100% | actives 0.32% (n = 320,000) | Oxytocin receptor (Homo sapiens), P30559;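 active = activation above the mean of all tested compounds plus 3 SD, cutoff set per screening run, cut at about 20% in these data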;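 also: peak over basal fluorescence ratio from a 100 s FLIPR kinetic read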
V1R ag counter = agonists of human V1a receptor, primary screen, counter-screen for OXTR agonist project, fluorescence, CHO-V1R cells; Vasopressin V1a receptor (Homo sapiens), P37288; Fluo-8 calcium fluorescence, agonist mode; 0% DMSO, 100% 3 nM vasopressin; activation, % at 3 µM; actives 0.25% (n = 320,000);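 active = activation above the mean activation of all tested compounds plus 3 SD, per screening run, cut at about 20% in these data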;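 also: signal is peak over basal fluorescence ratio across a 100 second FLIPR read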
Target sequence (P37288 whole entry, looked up): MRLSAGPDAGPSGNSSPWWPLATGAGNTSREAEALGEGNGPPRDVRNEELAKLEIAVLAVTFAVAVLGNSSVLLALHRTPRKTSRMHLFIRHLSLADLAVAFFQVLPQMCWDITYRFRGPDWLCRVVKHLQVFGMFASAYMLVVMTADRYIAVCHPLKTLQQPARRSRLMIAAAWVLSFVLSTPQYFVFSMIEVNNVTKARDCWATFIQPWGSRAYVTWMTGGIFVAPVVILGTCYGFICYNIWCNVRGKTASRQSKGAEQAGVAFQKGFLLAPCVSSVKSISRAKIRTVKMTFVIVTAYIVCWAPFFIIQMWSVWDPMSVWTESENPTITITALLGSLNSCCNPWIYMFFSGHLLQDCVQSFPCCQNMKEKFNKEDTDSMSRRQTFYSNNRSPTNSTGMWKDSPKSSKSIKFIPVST
TRPML3 agonist = human TRPML3 channel agonists, primary screen, cell-based, HEK293 TRPML3-YFP, Fluo-8 calcium fluorescence, 3 µM. activation, % at 3 µM. Mucolipin-3 (Homo sapiens), Q8TDD5. actives 0.29% (n = 220,000). AID 1448, 2008. 100% = the carbachol control signal;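 active = activation above its plate's cutoff, the mean activation of the plate's test wells plus 3 SD, cut at about 12% in these data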;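 also: 0% = DMSO only wells and 100% = carbachol wells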
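Material: TRPML3-YFP stable HEK293 cells | Dosing: One concentration, 3 µM nominal, 0.3% DMSO | Timing: 125 s total fluorescence read per well | Technique: Fluo-8 calcium dye fluorescence, ex 470-495, em 515-575 nm | Measure: Percent activation from peak-to-basal fluorescence ratio, scaled between DMSO and carbachol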
OXTR potentiator = human OXTR potentiators, primary screen, fluorescence, CHO-OTR cells, Fluo-8 calcium. Oxytocin receptor (Homo sapiens), P30559. Fluo-8 calcium fluorescence, potentiator mode; 0% = oxytocin EC15, 100% = EC100. activation, % at 3 µM. actives 0.061% (n = 320,000);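 active = activation above that plate's cutoff, the mean activation of tested compounds plus 3 SD, cut at about 6.6% in these data, passing the limit was not always enough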;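 also: 100% uses oxytocin at 75 nM as the full agonist control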
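System: human OTR in CHO cells / Also added: sub-maximal oxytocin, roughly EC15 / Control set: EC15 oxytocin low, 75 nM oxytocin high / Schedule: 6 min compound pre-incubation at room temperature, 100 s kinetic read / Compound: single-point 3.0 µM / Replication: singlicate / Technique: Fluo-8 calcium dye fluorescence / Read-out basis: % activation of max/min ratio relative to oxytocin controls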
TRPN1 ag = zebrafish TRPN1 channel agonists, primary screen, cell-based, HEK293, calcium fluorescence; transient receptor potential cation channel N1 (TRPN1/NompC), Danio rerio; HEK293 zebrafish TRPN1-YFP, Fluo-8 calcium fluorescence; 100% = response to 87 µM carbachol; activation, % at 3 µM; actives 0.18% (n = 220,000);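 active = activation above its plate's cutoff, the mean activation of test wells on that plate plus 3 SD, cut at about 19% in these data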;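 also: 0% = DMSO alone and 100% = 87 µM carbachol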
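Material – zebrafish TRPN1-YFP in HEK293 cells · Doses – 3 µM single point · Schedule – dye 1 h 37 °C plus 30 min RT · Signal – Fluo-8 calcium fluorescence, excitation 470-495 nm, emission 515-575 nm · Read-out – % activation versus carbachol response · Control set – carbachol high, DMSO low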
* = called active by the depositor; x = no result shown.

SMILES	OXTR agonist	V1R ag counter	TRPML3 agonist	OXTR potentiator	TRPN1 ag
O=C1/C(=C/c2ccccc2)Nc2ccccc21	46*	42*	0	-9	1
CCOc1ccccc1N1CCN(S(=O)(=O)c2ccc(F)c(F)c2)CC1	-3	-2	1	-13	-1
CC(=O)OCCn1c2nc(=O)[nH]c(=O)c-2nc2cc(C)c(C)cc21	x	x	88*	x	142*
COc1ccc(Cc2nnc(NC(=O)CSc3ccc(C)cc3)s2)cc1OC	57*	77*	2	-28	10
CC1([N+](=O)[O-])COC2(OC1)C(=O)Nc1ccccc12 (stereo unspecified)	3	1	x	3	x
CC(C)C(NC(=O)c1ccc(C(C)(C)C)cc1)C(=O)OCC(=O)NC(=O)Cc1ccccc1 (stereo unspecified)	-2	-1	0	-13	-1
N#C/C(=C(/O)c1ccc([N+](=O)[O-])cc1)c1nc2ccccc2[nH]1	3	1	2	-9	2
O=C1CNC(=O)/C(=C\c2ccccc2)N1	1	1	x	-1	x
CCc1ccc(Nc2n[n+](-c3ccccc3)c(-c3ccc(OCc4ccccc4)cc3)s2)cc1	-2	-1	x	-9	x
O=C1c2ccccc2S(=O)(=O)c2cc(C(=O)N(c3ccccn3)c3ccccn3)ccc21	88*	89*	76*	-11	35*
COc1ccc2nc(SCC(=O)N3CCN(c4ccccc4F)CC3)c(C#N)cc2c1	x	x	0	x	0
COc1ccc(-[n+]2c(C)cc(/C=C3\Sc4ccccc4N3C)cc2C)cc1	15	13	7	-20	19*
C#CCOCCOCCOCCNc1nc(N2CCN(C(=O)CCCCCCCCCCNC(=O)[C@H]([C@@H](C)CC)n3cc(CCCCCN)nn3)CC2)nc(N2CCN(C(=O)CCCCCCCCCCNC(=O)[C@@H]([C@H](C)O)n3cc(C)nn3)CC2)n1	37*	58*	x	-13	x
COc1ccc(C2C(C(=O)c3cccs3)=C(O)C(=O)N2c2cccc(C)n2)cc1 (stereo unspecified)	0	0	0	-5	-1
CCCCn1c(N)c(N(C)C(=O)c2cc3c(s2)CCCCC3)c(=O)[nH]c1=O	1	1	x	-4	x
Cc1cccc(CSC(Nc2ccc(F)cc2)=C(C#N)C#N)c1	18	10	19*	-7	26*
Cc1cccc(CSC(=N)N)c1	0	2	0	-10	1
O=C(/C=C/c1ccc(N2CCC(c3ccccc3)=N2)cc1)c1ccccc1	75*	108*	4	-15	14
CC(C)N(Cc1nc(-c2ccccc2)no1)S(=O)(=O)c1ccccc1	-2	1	25*	-4	-1
Cc1ccc(C2C(C(=O)c3cccs3)=C(O)C(=O)N2c2nnc(C)s2)cc1 (stereo unspecified)	8	13	22*	0	42*
N#C/C(=C/c1ccncc1)c1nc2ccccc2s1	27*	55*	19*	-6	34*
O=C(NCCNc1ccc([N+](=O)[O-])cc1)c1ccc(Cl)cc1	2	2	0	-10	0
O=C1c2cccc3c(O)ccc(c23)C(=O)N1c1ccc(Cl)cc1	186*	184*	x	-27	x
COCC1CCCCN1C(=O)C1CCN(c2nc(-c3ccccc3)nc3c2CCC3)CC1 (stereo unspecified)	-3	-2	x	-10	x
COc1ccc(N=C2SCC(=O)N2CCc2ccc(OC)c(OC)c2)cc1	1	2	2	-6	5
SMILES	OXTR agonist	V1R ag counter	TRPML3 agonist	OXTR potentiator	TRPN1 ag
COc1ccc(OC)c(S(=O)(=O)N2CCc3ccccc32)c1	-1	-1	2	-4	-2
C=CCN(CC=C)S(=O)(=O)c1ccc2nc(NC(=O)C(C)C)sc2c1	29*	22*	1	-20	2
COc1ccccc1CN(C)C(=O)c1ccc(S(=O)(=O)Nc2c(C)n(C)n(-c3ccccc3)c2=O)cc1	-1	0	x	-1	x
C#CCOCCOCCOCCNc1nc(N2CCN(C(=O)CCCCCCCCCCNC(=O)[C@H](CCCCN)n3cc(C)nn3)CC2)nc(N2CCN(C(=O)CCCCCCCCCCNC(=O)[C@@H]([C@H](C)CC)n3cc(CCCCCN)nn3)CC2)n1	3	38*	x	-13	x
CCC1(c2ccc(F)cc2)NC(=O)N(CC(=O)Nc2cccnc2Cl)C1=O (stereo unspecified)	23*	30*	x	-18	x
Fc1ccc(-[n+]2nc(Nc3ccccc3)sc2-c2c(Cl)cccc2Cl)cc1	23*	25*	x	-22	x
COC(=O)c1cccc(NC(=O)Nc2ccc(Cl)cc2)c1	14	14	7	-20	21*
CCc1ccc(Nc2n[n+](-c3ccccc3)c(-c3c(Cl)cccc3Cl)s2)cc1	48*	64*	x	-20	x
COc1cc(/C=C2/SC(=Nc3ccc(O)cc3)NC2=O)ccc1O	2	2	2	-10	2
O=C(Cn1nnc(-c2ccccc2NC(=O)c2ccccc2F)n1)NC1CCCC1	47*	49*	0	1	1
Cc1ccc(N2C(=O)c3cccc4c(C(=O)O)ccc(c34)C2=O)cc1	1	1	1	-1	1
CC(=O)Nc1ccc(N2C(=O)c3cccc4c(O)ccc(c34)C2=O)cc1	172*	174*	x	-27	x
Cc1ccc(C)c(C(=O)Nc2cc(C)nn2-c2nc(C)cc(C)n2)c1	-2	-1	1	-10	0
COC(=O)c1cccc(NC(=O)NC(=O)c2ccc(Cl)cc2)c1	0	0	0	-12	2
CC1=C/C(=C\C=C(C#N)C#N)N(C)c2ccccc21	23*	32*	17*	-9	27*
CC1(C)CSC(=NCc2ccccc2)N1C(=O)c1cccc([N+](=O)[O-])c1	10	7	15*	-12	40*
Cc1ccc(O)c(C(=O)c2cc(C#N)c(=O)n(-c3nccs3)c2)c1	66*	54*	19*	-15	45*
COc1ccc([C@H](NC(=O)OC(C)(C)C)C(=O)OC(C)(C)C)cc1	-2	-2	x	0	x
COc1ccc(C2(C)NC(=O)N(CC(=O)Nc3cccnc3Cl)C2=O)cc1 (stereo unspecified)	7	5	x	-3	x
C=CCN1C(=O)/C(=C/C=C2/N(CC)c3ccc(S(=O)(=O)N(C)C)cc3N2CC)SC1=S	30*	26*	4	-20	11
CCN(CC)S(=O)(=O)c1ccc(N2CCOCC2)c(NC(=O)CC2OC(=O)c3ccccc32)c1 (stereo unspecified)	0	0	x	-14	x
